ChEMBL document CHEMBL1136156, “A specific anti-Helicobacter pylori agent NE2001: synthesis and its effect on the growth of H. pylori” (2003)
In brackets after ≈: the same amount, converted by molar mass.

Assays:
Format in all cases: functional
Helicobacter pylori [1] = assay: Antibacterial activity against Helicobacter pylori ATCC 43504 was determined
Outline: (§1)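 Agar dilution MIC on Columbia agar with 7% defibrinated sheep blood. Compounds were dissolved in DMSO and serially diluted two-fold. Inoculum was grown 24 h at 37 °C in Brucella broth with 5% fetal bovine serum under microaerophilic gas (5% O2, 10% CO2, 85% N2) and adjusted to about 10^8 CFU/mL, then streaked onto ~2 cm squares. Plates were incubated microaerophilically for 3 days at 37 °C. MIC was the lowest concentration giving complete growth inhibition.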

Staphylococcus aureus = assay: Antibacterial activity against Staphylococcus aureus 209P JC was determined
Outline: (§2)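 Agar dilution MIC on Mueller–Hinton agar for reference strains of other species. Compounds were dissolved in DMSO and serially diluted two-fold. Strains were stored at -80 °C before testing. MIC was taken as the minimum concentration completely inhibiting growth.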

Escherichia coli = assay: Antibacterial activity against Escherichia coli K-12 was determined; outline: as §2
Helicobacter pylori [2] = assay: Antibacterial activity against Helicobacter pylori HP004 was determined
Outline: (§3)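 Agar dilution MIC on Columbia agar with 7% defibrinated sheep blood. Compounds dissolved in DMSO and serially diluted twofold. Inoculum was H. pylori grown 24 h at 37 °C in Brucella broth with 5% fetal bovine serum under microaerophilic gas (5% O2, 10% CO2, 85% N2), adjusted to about 10^8 CFU/mL and streaked by loop. Plates were incubated microaerophilically for 3 days at 37 °C. MIC taken as the lowest concentration giving complete growth inhibition.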

[3] = system: Staphylococcus epidermidis; assay: Antibacterial activity against Staphylococcus epidermidis was determined; outline: as §2
Helicobacter pylori [4] = assay: Antibacterial activity against Helicobacter pylori HP0016 was determined; outline: as §1
Helicobacter pylori [5] = assay: Antibacterial activity against Helicobacter pylori HP003 was determined; outline: as §1
Helicobacter pylori [6] = assay: Antibacterial activity against Helicobacter pylori HP0019 was determined; outline: as §1
Helicobacter pylori [7] = assay: Antibacterial activity against Helicobacter pylori HP022 was determined; outline: as §1
Morganella morganii = assay: Antibacterial activity against Morganella morganii was determined; outline: as §2
Klebsiella pneumoniae = assay: Antibacterial activity against Klebsiella pneumoniae was determined; outline: as §2
Enterococcus faecalis = assay: Antibacterial activity against Enterococcus faecalis was determined; outline: as §2
Helicobacter pylori [8] = assay: Antibacterial activity against Helicobacter pylori HP001 was determined; outline: as §1
Helicobacter pylori [9] = assay: Antibacterial activity against Helicobacter pylori HP0017 was determined; outline: as §1
Helicobacter pylori [10] = assay: Antibacterial activity against Helicobacter pylori HP007 was determined; outline: as §1
Helicobacter pylori [11] = assay: Antibacterial activity against Helicobacter pylori HP0018 was determined; outline: as §3
Helicobacter pylori [12] = assay: Antibacterial activity against Helicobacter pylori HP021 was determined; outline: as §1
Helicobacter pylori [13] = assay: Antibacterial activity against Helicobacter pylori HP020 was determined; outline: as §3
Helicobacter pylori [14] = assay: Antibacterial activity against Helicobacter pylori HP008 was determined; outline: as §1

`Cl.N=C(N)NCc1ccc(C(=O)Nc2ccccc2)cc1` was tested. Which MIC (Helicobacter pylori [1]) did it give?
The MIC was > 64 µg/mL.

What about the MIC (Staphylococcus aureus) of the same molecule?
Its MIC is > 64 µg/mL.

And the MIC (Escherichia coli)?
Its MIC is > 64 µg/mL.

Which MIC (Helicobacter pylori [2]) does the source give for `Cc1ncc([N+](=O)[O-])n1CCO` [METRONIDAZOLE] here?
Its MIC is 8 µg/mL (≈ 46.7 µM).

And the MIC [3]?
The MIC was > 100 µg/mL.

And the MIC (Helicobacter pylori [1])?
The MIC was 64 µg/mL (≈ 374 µM).

And the MIC (Helicobacter pylori [4])?
The MIC was 32 µg/mL (≈ 187 µM).

And the MIC (Staphylococcus aureus)?
The MIC was > 100 µg/mL.

What about the MIC (Helicobacter pylori [5]) of the same molecule?
The MIC was 2 µg/mL (≈ 11.7 µM).

What about the MIC (Helicobacter pylori [6]) of the same molecule?
The MIC was 32 µg/mL (≈ 187 µM).

What about the MIC (Helicobacter pylori [7]) of the same molecule?
Its MIC is 16 µg/mL (≈ 93.5 µM).

What about the MIC (Morganella morganii) of the same molecule?
Its MIC is > 100 µg/mL.

And the MIC (Klebsiella pneumoniae)?
The MIC was > 100 µg/mL.

What about the MIC (Enterococcus faecalis) of the same molecule?
Its MIC is > 100 µg/mL.

What about the MIC (Escherichia coli) of the same molecule?
The MIC was > 100 µg/mL.

What about the MIC (Helicobacter pylori [8]) of the same molecule?
Its MIC is 4 µg/mL (≈ 23.4 µM).

And the MIC (Helicobacter pylori [9])?
The MIC was 64 µg/mL (≈ 374 µM).

And the MIC (Helicobacter pylori [10])?
The MIC was 16 µg/mL (≈ 93.5 µM).

And the MIC (Helicobacter pylori [11])?
Its MIC is 8 µg/mL (≈ 46.7 µM).

And the MIC (Helicobacter pylori [12])?
Its MIC is 32 µg/mL (≈ 187 µM).

And the MIC (Helicobacter pylori [13])?
The MIC was 128 µg/mL (≈ 748 µM).

What about the MIC (Helicobacter pylori [14]) of the same molecule?
The MIC was 32 µg/mL (≈ 187 µM).

Which results are given for `O=C(O)c1ccc(-c2ccc(O)cc2)cc1`?
MIC (Helicobacter pylori [1]): > 64 µg/mL; MIC (Staphylococcus aureus): > 64 µg/mL; MIC (Escherichia coli): > 64 µg/mL

For `Cl.N=C(N)NCc1ccc(C(=O)O)cc1`, which MIC (Helicobacter pylori [1]) is on record?
The MIC was > 64 µg/mL.

And the MIC (Staphylococcus aureus)?
The MIC was > 64 µg/mL.

What about the MIC (Escherichia coli) of the same molecule?
Its MIC is > 64 µg/mL.

For `COC(=O)c1ccc(-c2ccc(O)cc2)cc1`, which MIC (Helicobacter pylori [1]) is on record?
Its MIC is > 64 µg/mL.

And the MIC (Staphylococcus aureus)?
The MIC was > 64 µg/mL.

What about the MIC (Escherichia coli) of the same molecule?
Its MIC is > 64 µg/mL.

With `Cc1ccc(COC(=O)c2ccc(-c3ccc(OC(=O)c4ccc(CN=C(N)N)cc4)cc3)cc2)cc1.Cl` as the molecule, how does the MIC (Helicobacter pylori [2]) read?
Its MIC is 0.8 µg/mL.

What about the MIC [3] of the same molecule?
Its MIC is > 64 µg/mL.

What about the MIC (Helicobacter pylori [1]) of the same molecule?
Its MIC is 0.8 µg/mL.

What about the MIC (Helicobacter pylori [4]) of the same molecule?
Its MIC is 0.8 µg/mL.

And the MIC (Staphylococcus aureus)?
The MIC was > 64 µg/mL.

And the MIC (Helicobacter pylori [5])?
Its MIC is 0.8 µg/mL.

What about the MIC (Helicobacter pylori [6]) of the same molecule?
Its MIC is 1.6 µg/mL.

What about the MIC (Helicobacter pylori [7]) of the same molecule?
The MIC was 0.8 µg/mL.

And the MIC (Morganella morganii)?
The MIC was > 64 µg/mL.

And the MIC (Klebsiella pneumoniae)?
The MIC was > 64 µg/mL.

What about the MIC (Enterococcus faecalis) of the same molecule?
Its MIC is > 64 µg/mL.

And the MIC (Escherichia coli)?
Its MIC is > 64 µg/mL.

And the MIC (Helicobacter pylori [8])?
The MIC was 0.4 µg/mL.

And the MIC (Helicobacter pylori [9])?
Its MIC is 1.6 µg/mL.

What about the MIC (Helicobacter pylori [10]) of the same molecule?
Its MIC is 0.8 µg/mL.

And the MIC (Helicobacter pylori [11])?
Its MIC is 0.4 µg/mL.

And the MIC (Helicobacter pylori [12])?
The MIC was 0.8 µg/mL.

And the MIC (Helicobacter pylori [13])?
Its MIC is 0.8 µg/mL.

What about the MIC (Helicobacter pylori [14]) of the same molecule?
Its MIC is 0.8 µg/mL.

Which MIC (Helicobacter pylori [1]) does the source give for `Cc1ccc(COC(=O)c2ccc(-c3ccc(O)cc3)cc2)cc1` here?
The MIC was 8 µg/mL (≈ 25.1 µM).

What about the MIC (Staphylococcus aureus) of the same molecule?
The MIC was > 64 µg/mL.

And the MIC (Escherichia coli)?
Its MIC is > 64 µg/mL.

For `CC1(C)S[C@@H]2[C@H](NC(=O)[C@H](N)c3ccc(O)cc3)C(=O)N2[C@H]1C(=O)O` [AMOXICILLIN], which MIC (Helicobacter pylori [2]) is on record?
The MIC was 0.05 µg/mL (≈ 0.137 µM).

What about the MIC [3] of the same molecule?
The MIC was 0.78 µg/mL (≈ 2.13 µM).

And the MIC (Helicobacter pylori [1])?
Its MIC is 0.05 µg/mL (≈ 0.137 µM).

What about the MIC (Helicobacter pylori [4]) of the same molecule?
The MIC was 0.05 µg/mL (≈ 0.137 µM).

What about the MIC (Staphylococcus aureus) of the same molecule?
The MIC was 0.2 µg/mL (≈ 0.547 µM).

What about the MIC (Helicobacter pylori [5]) of the same molecule?
The MIC was 0.05 µg/mL (≈ 0.137 µM).

What about the MIC (Helicobacter pylori [6]) of the same molecule?
Its MIC is 0.05 µg/mL (≈ 0.137 µM).

And the MIC (Helicobacter pylori [7])?
Its MIC is 0.025 µg/mL (≈ 0.0684 µM).

And the MIC (Morganella morganii)?
Its MIC is > 100 µg/mL.

And the MIC (Klebsiella pneumoniae)?
The MIC was 50 µg/mL (≈ 137 µM).

And the MIC (Enterococcus faecalis)?
The MIC was 0.78 µg/mL (≈ 2.13 µM).

And the MIC (Escherichia coli)?
Its MIC is 1.6 µg/mL (≈ 4.38 µM).

What about the MIC (Helicobacter pylori [8]) of the same molecule?
The MIC was 0.025 µg/mL (≈ 0.0684 µM).

And the MIC (Helicobacter pylori [9])?
Its MIC is 0.025 µg/mL (≈ 0.0684 µM).

What about the MIC (Helicobacter pylori [10]) of the same molecule?
Its MIC is 0.05 µg/mL (≈ 0.137 µM).

And the MIC (Helicobacter pylori [11])?
Its MIC is 0.05 µg/mL (≈ 0.137 µM).

And the MIC (Helicobacter pylori [12])?
The MIC was 0.025 µg/mL (≈ 0.0684 µM).

What about the MIC (Helicobacter pylori [13]) of the same molecule?
The MIC was 0.05 µg/mL (≈ 0.137 µM).

What about the MIC (Helicobacter pylori [14]) of the same molecule?
Its MIC is 0.05 µg/mL (≈ 0.137 µM).

How did the MIC (Helicobacter pylori [1]) turn out when `Cl.N=C(N)NCc1ccc(C(=O)Oc2ccccc2)cc1` was run?
The MIC was 16 µg/mL.

What about the MIC (Staphylococcus aureus) of the same molecule?
The MIC was > 64 µg/mL.

And the MIC (Escherichia coli)?
The MIC was > 64 µg/mL.

`NCc1ccc(C(=O)O)cc1` [AMINOMETHYLBENZOIC ACID] was tested. Which MIC (Helicobacter pylori [1]) did it give?
The MIC was > 64 µg/mL.

And the MIC (Staphylococcus aureus)?
Its MIC is > 64 µg/mL.

And the MIC (Escherichia coli)?
The MIC was > 64 µg/mL.

Which results are given for `Cc1ccc(CO)cc1`?
MIC (Helicobacter pylori [1]): > 64 µg/mL; MIC (Staphylococcus aureus): > 64 µg/mL; MIC (Escherichia coli): > 64 µg/mL
